Test [1] relates to RBL-2H3. The experiment in a line: Inhibition of mast cell degranulation in DNP-HSA antigen sensitized rat RBL-2H3 cells assessed as reduction in beta-hexoaminosidase release at 100 uM preincubated for 5 mins followed by DNP addition and measured after 1 hr by multiplate reader. The class given is functional, cell-based. The note with it: time 65.0 min. The procedure, abridged:
(§1)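 RBL-2H3 cells (72×10^3/well) were sensitized overnight with anti-DNP IgE 0.50 µg/ml, then moved to phenol-free DMEM with 1 mg/ml BSA. Cells were preincubated 5 min at 37 °C with 0.1 % DMSO, cromolyn 1 mM or compound 100 μM, then challenged with DNP-HSA 10 ng/ml. After 1 h, supernatant was incubated 1 h with 1.4 mM p-nitrophenyl-N-acetyl-β-D-glucosaminide (citrate pH 4.2), stopped with Trizma pH 9.4, and read at 405 nm.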

The test system of test [2] is Mus musculus. The experiment in a line: Anti-asthmatic activity in OVA-induced female BALB/c mouse model assessed as reduction in pulmonary IL-13 level at 3.512 x 10^-6M, ip for 30 min before every ovalbumin challenge on day 0 and 7 and measured after 21 days by ELISA. The class given is functional, organism-based. The note with it: dose 3.512 10^-6M, time 21.0 day. The procedure, abridged:
(§2)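 Female BALB/c mice (20 g, 8 weeks) sensitized s.c. with 100 μg ovalbumin adsorbed to 13.3 mg aluminum hydroxide gel (0.4 ml) on days 0 and 7; saline controls. Test agent (1–2 mg/kg, or equimolar 3,51 × 10^-6 mol) or vehicle given ip 30 min before each OVA dose. Killed day 21 by enflurane overdose; lungs, bronchi, blood collected.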

The subject of test [3] is Mus musculus. Briefly: Anti-asthmatic activity in OVA-induced female BALB/c mouse model assessed as reduction in IgE level in plasma at 3.512 x 10^-6M, ip for 30 min before every ovalbumin challenge on day 0 and 7 and measured after 21 days by ELISA. The class given is functional, organism-based. As to conditions: dose 3.512 10^-6M, time 21.0 day. In outline:
as §2
On the technique in general: ELISA stands for enzyme-linked immunosorbent assay.

In test [4] the test system is Mus musculus. The experiment in a line: Anti-asthmatic activity in OVA-induced female BALB/c mouse model assessed as reduction in lung damage at 3.512 x 10^-6M, ip for 30 min before every ovalbumin challenge on day 0 and 7 and measured after 21 days by H and E staining based microscopic analysis. As to conditions: dose 3.512 10^-6M, time 21.0 day. The class given is functional, organism-based. In outline: as §2

The test system of test [5] is Mus musculus. Briefly: Anti-asthmatic activity in OVA-induced female BALB/c mouse model assessed as inhibition of bronchial hyperreactivity at 3.512 x 10^-6M, ip for 30 min before every ovalbumin challenge on day 0 and 7 and measured after 21 days by isometric force transducer analysis. It is filed as functional, organism-based. The note with it: dose 3.512 10^-6M, time 21.0 day. The procedure, abridged:
as §2

Test [6] concerns RBL-2H3. The experiment in a line: Inhibition of mast cell degranulation in DNP-HSA antigen sensitized rat RBL-2H3 cells assessed as reduction in beta-hexoaminosidase release at 1 mM preincubated for 5 mins followed by DNP addition and measured after 1 hr by multiplate reader relative to control. As to conditions: RBL-2H3, 1.083 h, time 65 min. The class given is functional. In outline: as §1

Activity calls are given as the source filed them. The rule behind the calls is not given here.

A word on the inhibition: it is the relative decrease from the control value, in per cent. In the case of `C[C@]12C=CC(=O)C=C1CC[C@@H]1[C@@H]2[C@@H](O)C[C@@]2(C)[C@H]1C[C@H]1O[C@@H](C3CCCCC3)O[C@]12C(=O)COC(=O)CN`, in the test with RBL-2H3 [1], the inhibition result is “Active”. The outcome with Mus musculus [2], in the test on Mus musculus [4] and with Mus musculus [5] was inactive. Also, the outcome in the test with Mus musculus [3] was Active.

On to `O=C(O)c1cc(=O)c2c(OCC(O)COc3cccc4oc(C(=O)O)cc(=O)c34)cccc2o1` [CROMOLYN], for which, in the test on RBL-2H3 [6], the inhibition at 1000 µM is around 25%.

For the origin of these results see ChEMBL document CHEMBL5579848, “Isothiocyanate-Corticosteroid Conjugates against asthma: Unity makes strength” (Eur J Med Chem, 2024).
